Source: ChEMBL document CHEMBL1144531, “Novel selective inhibitors of neutral endopeptidase for the treatment of female sexual arousal disorder” (Bioorg Med Chem, 2007)

Legend:
[1] = Inhibition of dog kidney cortex NEP at pH 7; design: species or system Canis lupus familiaris
Sus scrofa = organism: Sus scrofa; experiment: Inhibition of pig ACE
How it was run: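 Porcine ACE; same format as the NEP assay. Substrate o-aminobenzoyl-Gly-Gly-p-nitro-Phe-Pro-OH, 10 µM final, in 50 mM Tris-Cl pH 7.4 (37 °C) with 300 mM NaCl. Stopped with 2 mM EDTA; fluorescence read-out. IC50 from dilution series.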

[2] = biological target: T1, Endothelin-converting enzyme 1 (Homo sapiens) (UniProt P42892); experiment: Inhibition of human ECE1
T1 sequence (whole entry): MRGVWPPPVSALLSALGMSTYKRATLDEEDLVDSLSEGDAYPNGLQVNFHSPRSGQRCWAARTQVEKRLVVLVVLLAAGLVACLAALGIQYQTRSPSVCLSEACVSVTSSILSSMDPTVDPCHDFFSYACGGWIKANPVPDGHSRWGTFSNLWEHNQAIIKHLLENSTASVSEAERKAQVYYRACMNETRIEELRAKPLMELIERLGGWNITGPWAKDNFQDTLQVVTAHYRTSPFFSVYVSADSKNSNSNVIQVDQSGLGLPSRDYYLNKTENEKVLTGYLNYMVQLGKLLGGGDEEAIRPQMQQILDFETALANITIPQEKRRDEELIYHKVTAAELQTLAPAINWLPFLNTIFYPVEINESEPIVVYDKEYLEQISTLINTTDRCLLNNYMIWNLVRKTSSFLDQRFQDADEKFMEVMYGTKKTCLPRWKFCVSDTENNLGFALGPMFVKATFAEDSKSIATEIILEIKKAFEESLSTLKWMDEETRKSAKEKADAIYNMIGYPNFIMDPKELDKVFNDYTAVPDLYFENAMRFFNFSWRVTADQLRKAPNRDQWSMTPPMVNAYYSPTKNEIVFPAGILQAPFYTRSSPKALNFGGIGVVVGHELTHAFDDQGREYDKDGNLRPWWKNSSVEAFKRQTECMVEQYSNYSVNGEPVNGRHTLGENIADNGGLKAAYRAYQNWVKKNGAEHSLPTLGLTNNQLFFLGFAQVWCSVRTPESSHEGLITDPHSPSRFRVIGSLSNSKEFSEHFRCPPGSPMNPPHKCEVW
How it was run: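 Human ECE-1, run like the ACE assay (50 mM Tris-Cl pH 7.4, 300 mM NaCl, EDTA stop), with Big ET-1 as substrate. IC50 from dilution series.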

[3] = Distribution coefficient, log D in n-octanol and phosphate buffer at pH 7.4; type: physicochemical
[4] = Metabolic stability in human liver microsomes at 1 uM; type: ADME, Microsome
How it was run: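 Human liver microsomes, 1 µM compound with 0.5 µM CYP. Reported as first-order compound disappearance half-life.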

[5] = Permeability from apical to basolateral side of the Caco-2 cell membrane at pH 7.4; type: ADME, cell-based; settings: human, Caco-2, pH 7.4
How it was run: (§1)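 Caco-2 monolayers; apparent permeability (Papp) measured with pH 7.4 in both apical and basolateral chambers.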

[6] = Clearance in rat at 1 mg/kg, iv and 1 mg/kg, po; type: ADME, organism-based; settings: in vivo
How it was run: (§2)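 Male CD rats, jugular vein cannulated under general anaesthesia; dosed 1 mg/kg iv (tail vein) and po (gavage). Serial 0.2 ml blood samples taken from the cannula into heparin, centrifuged to plasma, stabilised with 0.01 parts 85% phosphoric acid, frozen. Plasma levels measured by LC–MS–MS after C18 solid-phase extraction, with internal standard.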

[7] = Volume of distribution in rat at 1 mg/kg, iv and 1 mg/kg, po; type: ADME, organism-based; settings: in vivo, read-out: Vdss; how it was run: as §2
[8] = Half life in rat at 1 mg/kg, iv and 1 mg/kg, po; type: ADME, organism-based; settings: in vivo; how it was run: as §2
[9] = Fraction unbound ligand in rat at 1 mg/kg, iv and 1 mg/kg, po; type: ADME, organism-based; settings: in vivo
How it was run: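 Fraction unbound in rat plasma measured at 1 µg/ml by equilibrium dialysis against isotonic Krebs–Ringer bicarbonate buffer, pH 7.4.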

[10] = Inhibition of dog kidney cortex NEP at pH 7.4; design: species or system Canis lupus familiaris
Homo sapiens = organism: Homo sapiens; experiment: Protein binding in human plasma at 1 ug/ml by equilibrium dialysis; settings: read-out: PPB (converted)
[11] = Permeability from basolateral to apical side of the Caco-2 cell membrane at pH 7.4; type: ADME, cell-based; settings: human, Caco-2, pH 7.4; how it was run: as §1
Neprilysin [12] = biological target: T2, Neprilysin (Rattus norvegicus, UniProt P07861); experiment: Inhibition of rat NEP
T2 sequence (P07861 whole entry): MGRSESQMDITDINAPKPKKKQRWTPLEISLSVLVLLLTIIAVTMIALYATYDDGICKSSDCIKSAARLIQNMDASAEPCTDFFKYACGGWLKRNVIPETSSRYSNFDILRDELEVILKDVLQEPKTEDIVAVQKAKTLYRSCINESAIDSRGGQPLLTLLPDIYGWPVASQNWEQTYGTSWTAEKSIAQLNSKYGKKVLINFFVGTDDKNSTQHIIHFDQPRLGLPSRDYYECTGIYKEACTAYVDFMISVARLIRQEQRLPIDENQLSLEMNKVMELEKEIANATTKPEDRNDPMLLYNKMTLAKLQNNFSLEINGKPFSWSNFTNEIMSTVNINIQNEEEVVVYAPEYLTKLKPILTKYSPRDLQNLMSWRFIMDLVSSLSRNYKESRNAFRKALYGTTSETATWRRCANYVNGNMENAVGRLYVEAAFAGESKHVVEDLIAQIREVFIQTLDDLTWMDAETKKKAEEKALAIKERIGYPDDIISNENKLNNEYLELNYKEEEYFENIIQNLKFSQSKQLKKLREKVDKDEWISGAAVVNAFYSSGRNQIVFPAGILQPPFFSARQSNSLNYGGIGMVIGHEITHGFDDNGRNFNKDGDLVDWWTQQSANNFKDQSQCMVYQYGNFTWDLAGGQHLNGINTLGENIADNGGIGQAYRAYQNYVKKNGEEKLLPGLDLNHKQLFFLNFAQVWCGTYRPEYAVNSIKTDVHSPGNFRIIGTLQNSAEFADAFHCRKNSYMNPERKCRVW
How it was run: (§3)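 Fluorogenic assay with Abz-D-Arg-Arg-Leu-EDDnp as substrate (solution at 50 µM before mixing). Inhibitor is pre-mixed with substrate, and enzyme is added, diluted so that conversion stays at or below ~10% in 1 h. Incubation runs 1 h at 37 °C with shaking in Tris–Cl, then is stopped with phosphoramidon. Read-out is Ex320/Em420. Each IC50 uses a 10-point half-log series in duplicate.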

Neprilysin [13] = biological target: T3, Neprilysin (Oryctolagus cuniculus, UniProt P08049); experiment: Inhibition of rabbit NEP; how it was run: as §3
T3 sequence (P08049 whole entry): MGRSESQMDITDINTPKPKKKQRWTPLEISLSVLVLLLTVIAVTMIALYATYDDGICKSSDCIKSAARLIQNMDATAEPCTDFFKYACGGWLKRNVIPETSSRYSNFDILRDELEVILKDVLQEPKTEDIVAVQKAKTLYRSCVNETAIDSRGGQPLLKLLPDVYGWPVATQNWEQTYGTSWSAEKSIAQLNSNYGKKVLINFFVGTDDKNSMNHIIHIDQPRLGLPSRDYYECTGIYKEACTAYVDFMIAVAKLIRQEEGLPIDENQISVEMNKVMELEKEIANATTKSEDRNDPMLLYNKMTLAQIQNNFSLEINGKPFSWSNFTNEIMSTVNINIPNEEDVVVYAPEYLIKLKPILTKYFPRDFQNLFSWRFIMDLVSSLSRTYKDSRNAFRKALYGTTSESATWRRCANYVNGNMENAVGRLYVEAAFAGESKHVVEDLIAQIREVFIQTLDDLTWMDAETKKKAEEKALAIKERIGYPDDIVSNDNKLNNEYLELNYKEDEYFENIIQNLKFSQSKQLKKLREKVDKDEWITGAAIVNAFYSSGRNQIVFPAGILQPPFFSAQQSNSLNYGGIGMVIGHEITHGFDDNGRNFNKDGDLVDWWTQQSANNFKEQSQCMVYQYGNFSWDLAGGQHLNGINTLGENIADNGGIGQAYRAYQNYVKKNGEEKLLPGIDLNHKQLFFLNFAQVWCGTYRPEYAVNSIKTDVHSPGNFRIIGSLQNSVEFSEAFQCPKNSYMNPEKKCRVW

[14] = Oral bioavailability in rat at 1 mg/kg, iv and 1 mg/kg, po; type: ADME, organism-based; settings: in vivo; how it was run: as §2
[15] = Tmax in rat at 1 mg/kg, iv and 1 mg/kg, po; type: ADME, organism-based; settings: in vivo; how it was run: as §2

SMILES | IC50 [1] [µM] | Activity (Sus scrofa) [µM] | also measured
CCCC(CC1(C(=O)Nc2nnc(CC)s2)CCCC1)C(=O)O (stereo not drawn) | 0.06 | > 3 | 
COCCC(CC1(C(=O)Nc2nnc(Cc3ccccc3)s2)CCCC1)C(=O)O (stereo not drawn) | 0.005 | > 3 | 
CCCC(CC1(C(=O)N[C@H]2C[C@@H]2c2ccccc2)CCCC1)C(=O)O (relative stereo) | 0.16 | > 3 | 
CCCCCCCNC(=O)C1(CC(CCOC)C(=O)O)CCCC1 (stereo not drawn) | 0.008 | > 3 | 
COCCC(CC1(C(=O)NC(C)Cc2ccccc2)CCCC1)C(=O)O (stereo not drawn) | 0.426 | > 3 | 
CCC[C@H](CC1(C(=O)Nc2nnc(CC)s2)CCCC1)C(=O)O | 0.0237 | > 3 | Activity [2]: > 3 µM; logD [3]: 0.5; half-life at 1 µM [4]: > 2 h; Papp A→B [5]: 9 ×10⁻⁶ cm/s; clearance [6]: 3 mL/min/kg; Vd [7]: 0.44 L/kg; half-life [8]: 1.7 h; Fu [9]: 0.106
COCC[C@H](CC1(C(=O)N[C@@H]2C[C@H]2c2ccc(OC)cc2)CCCC1)C(=O)O | 0.008 | > 3 | Activity [2]: > 3 µM; logD [3]: 0.3; half-life at 1 µM [4]: > 2 h; Papp A→B [5]: 7 ×10⁻⁶ cm/s; IC50 [10]: 0.0057 µM; fraction unbound at 1 ug/ml (Homo sapiens): 0.032
COCC[C@H](CC1(C(=O)NCCCc2ccc(Cl)cc2)CCCC1)C(=O)O | 0.0009 | > 3 | Activity [2]: > 3 µM; logD [3]: 1; half-life at 1 µM [4]: > 2 h; Papp A→B [5]: 12 ×10⁻⁶ cm/s; Papp B→A [11]: 14 ×10⁻⁶ cm/s; IC50 (Neprilysin [12]): 0.0006 µM; IC50 (Neprilysin [13]): 0.0008 µM; IC50 [10]: 0.0038 µM; clearance [6]: 3.5 mL/min/kg; Vd [7]: 0.6 L/kg; half-life [8]: 1.9 h; fraction unbound [9]: 0.083; bioavailability [14]: 70%
COCCC(CC1(C(=O)N[C@@H]2C[C@H]2c2ccc(F)cc2)CCCC1)C(=O)O (relative stereo) | 0.04 | > 3 | 
COCC[C@H](CC1(C(=O)NC2(CO)Cc3ccccc3C2)CCCC1)C(=O)O | 0.0054 | > 3 | Activity [2]: > 3 µM; logD [3]: -0.2; half-life at 1 µM [4]: > 2 h; Papp A→B [5]: 1 ×10⁻⁶ cm/s; Papp B→A [11]: 2.5 ×10⁻⁶ cm/s; IC50 [10]: 0.0142 µM; clearance [6]: 18 mL/min/kg; Vd [7]: 7.5 L/kg; half-life [8]: 4.8 h; fraction unbound [9]: 0.088; bioavailability [14]: 109%; Tmax [15]: < 1 h; fraction unbound at 1 ug/ml (Homo sapiens): 0.228
COCCC(CC1(C(=O)NCCOc2ccc(OC)cc2)CCCC1)C(=O)O (stereo not drawn) | 0.035 | > 3 | 
COCCC(CC1(C(=O)N[C@H]2C[C@@H]2c2ccccc2)CCCC1)C(=O)O (relative stereo) | 0.1 | > 3 | 
COCCC(CC1(C(=O)N[C@H]2C[C@@H]2c2ccc(Cl)cc2)CCCC1)C(=O)O (relative stereo) | 0.021 | > 3 | 
COCCC(CC1(C(=O)N[C@@H]2C[C@H]2c2ccc(OC)cc2)CCCC1)C(=O)O (relative stereo) | 0.008 | > 3 | 
CCCCC[C@@H]1C[C@H]1NC(=O)C1(CC(CCOC)C(=O)O)CCCC1 (relative stereo) | 0.01 | > 3 | 
COCCC(CC1(C(=O)NCCCc2ccc(Cl)cc2)CCCC1)C(=O)O (stereo not drawn) | 0.002 | > 3 | 
COCCC(CC1(C(=O)NCCc2ccc(OC)cc2)CCCC1)C(=O)O (stereo not drawn) | 0.369 | > 3 | 
COCCC(CC1(C(=O)NCCc2ccccc2)CCCC1)C(=O)O (stereo not drawn) | 0.5 | > 3 | 

Now from value to compound, other results behind:

IC50 [1] [µM] | Activity (Sus scrofa) [µM] | SMILES | also measured
0.011 | > 3 | COCCC(CC1(C(=O)NC2(CO)Cc3ccccc3C2)CCCC1)C(=O)O (stereo not drawn) | 
0.035 | > 3 | COCCC(CC1(C(=O)NCCCc2ccccc2)CCCC1)C(=O)O (stereo not drawn) | 
0.017 | > 3 | CCCCc1ccnc(NC(=O)C2(CC(CCOC)C(=O)O)CCCC2)c1 (stereo not drawn) | 
0.065 | > 3 | COCC(CC1(C(=O)N[C@H]2C[C@@H]2c2ccccc2)CCCC1)C(=O)O (relative stereo) | 
0.015 | > 3 | COCCC(CC1(C(=O)NCCCc2ccc(F)cc2)CCCC1)C(=O)O (stereo not drawn) | 
0.002 | > 3 | COCC[C@H](CC1(C(=O)NCCCc2ccc(F)cc2)CCCC1)C(=O)O | Activity [2]: > 3 µM; logD [3]: 0.5; half-life at 1 µM [4]: > 2 h; Papp A→B [5]: 12 ×10⁻⁶ cm/s; IC50 [10]: 0.0088 µM; clearance [6]: 13 mL/min/kg; Vd [7]: 2.7 L/kg; half-life [8]: 2.4 h; fraction unbound [9]: 0.138; bioavailability [14]: 138%; fraction unbound at 1 ug/ml (Homo sapiens): 0.124
0.002 | > 3 | COCCC(CC1(C(=O)NCCCc2ccc(OC)cc2)CCCC1)C(=O)O (stereo not drawn) | 
0.02 | > 3 | COCC(CC1(C(=O)N[C@H]2C[C@@H]2c2ccc(Cl)cc2)CCCC1)C(=O)O (relative stereo) | 
